CHRM4 agonist: agonists of human muscarinic M4 receptor (CHRM4); activation, % at 3 µM; 360,000 compounds, 0.14% hits; CHO-K1 hM4/Gqi5, Fluo-8 calcium fluorescence; vehicle 0%, full acetylcholine response 100%; AID 624127;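 active = activation above the run mean over all test wells plus 3 SD, cut at about 32% in these data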;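 note: peak over basal fluorescence ratio per well then scaled between controls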
M5 PAM: potentiates acetylcholine response at human M5 receptor; CHO-K1 hM5, Fluo-8 calcium, ACh EC20 PAM; 0% = ACh EC20, 100% = ACh EC100; activation, % at 3 µM; 360,000 compounds, 0.3% hits; AID 624038;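 active = activation above the run cutoff, the mean activation of all test compounds plus 3 SD, cut at about 18% in these data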
Target sequence (P08912 whole entry, looked up): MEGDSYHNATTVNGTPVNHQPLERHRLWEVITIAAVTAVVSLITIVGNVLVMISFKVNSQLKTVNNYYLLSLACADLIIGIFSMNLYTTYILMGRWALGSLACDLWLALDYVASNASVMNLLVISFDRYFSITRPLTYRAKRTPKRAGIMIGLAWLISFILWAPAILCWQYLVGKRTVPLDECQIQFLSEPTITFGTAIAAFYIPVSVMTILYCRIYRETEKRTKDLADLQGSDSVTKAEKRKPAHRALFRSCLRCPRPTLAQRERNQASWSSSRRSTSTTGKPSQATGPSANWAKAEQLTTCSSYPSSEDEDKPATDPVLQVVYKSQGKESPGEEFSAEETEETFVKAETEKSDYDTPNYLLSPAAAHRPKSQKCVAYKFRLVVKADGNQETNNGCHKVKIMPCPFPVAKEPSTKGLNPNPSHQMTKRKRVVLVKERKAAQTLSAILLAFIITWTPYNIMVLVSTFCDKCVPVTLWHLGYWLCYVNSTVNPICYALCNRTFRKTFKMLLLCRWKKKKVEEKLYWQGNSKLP
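System: CHO-K1 cell line with stable human muscarinic M5 receptor expression | Also added: EC20 acetylcholine as agonist stimulus | Compound: One concentration, 3 µM final (nominal) | Timing: Fluo-8 loading 80 min at 37 °C plus 30 min room temperature | Measured by: Fluo-8 calcium dye fluorescence, kinetic read | Read-out basis: % activation, ACh-normalized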
M5 antag: CHRM5 antagonism in calcium assay; AID 624040; P08912; inhibition, % at 3 µM; CHO-hM5 cells, Fluo-8 calcium fluorescence, ACh EC80; 360,000 compounds, 0.59% hits;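 active = inhibition above a per-plate cutoff, the mean of that plate's test compounds plus 3 SD, cut at about 27% in these data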
M5 ag: CHRM5 agonism in calcium assay. P08912. CHO-K1 hM5 cells, Fluo-8 calcium fluorescence; 0% DMSO wells, 100% maximal acetylcholine response. activation, % at 3 µM. 360,000 compounds, 0.19% hits;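 active = activation above the run's mean over test compounds plus 3 SD, cut at about 23% in these data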;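 note: signal is peak over basal fluorescence ratio across the kinetic read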
CHRM4 PAM: CHRM4 positive allosteric modulation; AID 624126; CHO-K1 hM4/Gqi5, Fluo-8 calcium fluorescence, ACh EC20; 0% = ACh EC20, 100% = maximal ACh; 360,000 compounds, 0.4% hits; activation, % at 3 µM; P08173;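 active = activation above its plate's cutoff, the mean activation of sample wells plus 3 SD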
M4 antag: CHRM4 antagonism in calcium assay | CHO-hM4 cells, ACh EC80, Fluo-8 calcium fluorescence | AID 624125 | 360,000 compounds, 0.73% hits | inhibition, % at 3 µM | P08173;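 active = inhibition above its plate's cutoff, the mean inhibition of sample wells plus 3 SD, cut at about 27% in these data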
Hits are given with their value; ! = a repeat was not active. Shown are actives, neighbours in structure and some others; about 1.9% of the full set was active somewhere.

Screening CCOc1ccccc1NC(=O)COC(=O)COc1c(Cl)cc(Cl)c2ccc(C)nc12 returned CHRM4 agonist inactive, M5 PAM 34, M5 antag 28, M5 ag inactive, CHRM4 PAM inactive and M4 antag inactive.
Screening CCN1C(=O)[C@H]2[C@@H](c3ccc(-c4ccccc4)cc3)N[C@@](Cc3ccccc3)(C(=O)OC)[C@H]2C1=O returned CHRM4 agonist inactive, M5 PAM inactive, M5 antag inactive, M5 ag inactive, CHRM4 PAM inactive and M4 antag inactive.
For COc1ccc(CCNC(=O)CS(=O)(=O)c2cn(CC(=O)N(C(C)C)C(C)C)c3ccccc23)cc1OC the results were CHRM4 agonist inactive, M5 PAM inactive, M5 antag inactive, M5 ag inactive, CHRM4 PAM inactive and M4 antag inactive.
Screening COc1ccc(S(=O)(=O)N2CCc3ccccc32)cc1C(=O)Nc1ccc(C(N)=O)cc1 returned CHRM4 agonist inactive, M5 PAM inactive, M5 antag 37, M5 ag inactive, CHRM4 PAM inactive and M4 antag inactive.
For Cc1ccc(-c2csc(SCC(=O)c3c(N)n(C4CC4)c(=O)[nH]c3=O)n2)cc1 the results were CHRM4 agonist inactive, M5 PAM inactive, M5 antag inactive, M5 ag inactive, CHRM4 PAM inactive and M4 antag inactive.
`Cc1cccc(OC(=O)n2c(=S)oc3cc(Cl)ccc32)c1` gave CHRM4 agonist inactive, M5 PAM inactive, M5 antag inactive, M5 ag inactive, CHRM4 PAM 29.9 and M4 antag inactive.
For CC(C)N(C(=O)CN(C#N)c1nc(N(C)C)nc(N(C)C)n1)c1ccccc1 the results were CHRM4 agonist inactive, M5 PAM inactive, M5 antag inactive, M5 ag inactive, CHRM4 PAM 42 and M4 antag inactive.
CCOC(=O)C1(CCCc2ccccc2)CCN(C(=O)CSC)CC1 was read as CHRM4 agonist inactive, M5 PAM inactive, M5 antag inactive, M5 ag inactive, CHRM4 PAM inactive and M4 antag inactive.
Cc1ccc(S(=O)(=O)Nc2ccc3c(c2)CC(=O)N([C@H](C)CO)C[C@@H](C)[C@H](CN(C)S(=O)(=O)c2ccccc2)O3)cc1 was read as CHRM4 agonist inactive, M5 PAM inactive, M5 antag inactive, M5 ag inactive, CHRM4 PAM inactive and M4 antag 33.
CC(=O)c1cccc(NC(=O)c2ccccc2OCc2ccc(F)cc2)c1 was read as CHRM4 agonist inactive, M5 PAM inactive, M5 antag 31.7, M5 ag inactive, CHRM4 PAM inactive and M4 antag inactive.
Screening CN(C(=O)c1cc(COc2ccc(F)cc2Cl)on1)C1CCOC1 (stereo unspecified) returned CHRM4 agonist inactive, M5 PAM inactive, M5 antag inactive, M5 ag inactive, CHRM4 PAM inactive and M4 antag inactive.
For O=C(NCc1ccccc1)C1CCCN(c2ncnc3c2nc2n3CCCCC2)C1 (stereo unspecified) the results were CHRM4 agonist inactive, M5 PAM inactive, M5 antag inactive, M5 ag inactive, CHRM4 PAM inactive and M4 antag inactive.
Screening CN(C)c1ccc(N2C(=NC(=O)c3ccccc3)SC3CS(=O)(=O)CC32)cc1 (stereo unspecified) returned CHRM4 agonist inactive, M5 PAM inactive, M5 antag inactive, M5 ag inactive, CHRM4 PAM inactive and M4 antag inactive.
Screening CC(=O)N1CCCC(C)(C(=O)Nc2ccc3oc(C)nc3c2)C1 (stereo unspecified) returned CHRM4 agonist inactive, M5 PAM inactive, M5 antag inactive, M5 ag inactive, CHRM4 PAM inactive and M4 antag inactive.
Screening Cc1c(N2C(=O)SC(CC(=O)O)C2=O)c(=O)n(-c2ccccc2)n1C (stereo unspecified) returned CHRM4 agonist inactive, M5 PAM 19.5, M5 antag inactive, M5 ag inactive, CHRM4 PAM inactive and M4 antag inactive.
CN1CCN(CC#CCC(O)(c2ccccc2)c2ccccc2)CC1 was read as CHRM4 agonist inactive, M5 PAM inactive, M5 antag inactive, M5 ag inactive, CHRM4 PAM inactive and M4 antag inactive.
O=C(COC(=O)c1nc(Cl)ccc1Cl)Nc1ccc(Cl)cc1 was read as CHRM4 agonist inactive, M5 PAM inactive, M5 antag inactive, M5 ag inactive, CHRM4 PAM 22.0 and M4 antag inactive.
Screening CCCCCc1c(-c2ccccc2OC)ncn1CCc1ccccc1OC returned CHRM4 agonist inactive, M5 PAM inactive, M5 antag 32, M5 ag inactive, CHRM4 PAM inactive and M4 antag 34.
`COc1ccc(C(CNC(=O)c2cc3ccccc3cc2OC)N2CCCC2)cc1` (stereo unspecified) gave CHRM4 agonist inactive, M5 PAM 20, M5 antag inactive, M5 ag inactive, CHRM4 PAM inactive and M4 antag inactive.
For CCN(CC)N=Nc1ccc(S(=O)(=O)Nc2nc(C)cc(C)n2)cc1 the results were CHRM4 agonist inactive, M5 PAM inactive, M5 antag inactive, M5 ag inactive, CHRM4 PAM inactive and M4 antag inactive.
For O=C1CC(N(O)c2ccccc2)C(=O)N1c1cc(Cl)cc(Cl)c1 (stereo unspecified) the results were CHRM4 agonist inactive, M5 PAM inactive, M5 antag inactive, M5 ag 30, CHRM4 PAM inactive and M4 antag inactive.
Nc1ccn([C@@H]2O[C@H](C(=O)N3CCCN(Cc4ccccc4F)CC3)[C@@H](O)[C@H]2O)c(=O)n1 was read as CHRM4 agonist inactive, M5 PAM inactive, M5 antag inactive, M5 ag inactive, CHRM4 PAM inactive and M4 antag inactive.
Cc1cccc2sc(N(CCCN(C)C)C(=O)c3ccc4ncsc4c3)nc12 was read as CHRM4 agonist inactive, M5 PAM inactive, M5 antag inactive, M5 ag inactive, CHRM4 PAM 34 and M4 antag 30.
O=C(CN1CCN(c2ccccc2F)CC1)c1c[nH]c2ccccc12 was read as CHRM4 agonist inactive, M5 PAM 20, M5 antag inactive, M5 ag inactive, CHRM4 PAM inactive and M4 antag inactive.
`Cc1cc2cc(CNC(=O)c3ccc(S(=O)(=O)N4CCOCC4)cc3)ccc2n1C` gave CHRM4 agonist inactive, M5 PAM inactive, M5 antag inactive, M5 ag inactive, CHRM4 PAM inactive and M4 antag 39.
For CCOC(=O)C1(C)CCCN1C(=O)c1ccc(C(F)(F)F)nc1C (stereo unspecified) the results were CHRM4 agonist inactive, M5 PAM inactive, M5 antag inactive, M5 ag inactive, CHRM4 PAM inactive and M4 antag inactive.
`CCCCC(=O)NC(=S)NNC(=O)c1ccc(Cl)cc1Cl` gave CHRM4 agonist inactive, M5 PAM inactive, M5 antag inactive, M5 ag inactive, CHRM4 PAM inactive and M4 antag inactive.
For CNCCCC12CCC(c3ccccc31)c1ccccc12 the results were CHRM4 agonist inactive, M5 PAM inactive, M5 antag 32.5!, M5 ag inactive, CHRM4 PAM inactive and M4 antag 28.5!.

From PubChem
